Source: ChEMBL document CHEMBL3272270, “Potential antitumor agents. 23. 4'-(9-Acridinylamino)alkanesulfonanilide congeners bearing hydrophilic functionality” (J Med Chem, 1977)

Key:
L1210 [1] = experiment: Antileukemic activity against ip implanted mouse L1210 cells in C3H/DBA2 F1 hybrid hybrid mouse assessed as increase life span treated ip after 24 hrs after tumor inoculation and continued for 5 days; type: functional
Summary of the method: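 10^5 L1210 cells implanted ip in 18.5-22.5-g C3H/DBA2 F1 hybrid mice. Drug given ip from 24 h after inoculation, continuing for 5 days, each dose in 0.2 mL. Dose levels spaced at 0.18 log intervals, six mice per dose, one control group per six test groups. Read-out is life extension; 50-day survivors counted as cures.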

[2] = Retardation factor, Rm of the compound by reversed phase partition chromatography; type: physicochemical
Mus musculus = experiment: Toxicity in sc implanted mouse L1210 cells allografted C3H/DBA2 F1 hybrid hybrid mouse assessed as optimum dose required to increase life span treated ip after 24 hrs after tumor inoculation and continued for 5 days; type: organism-based; settings: in vivo
Summary of the method: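 10^5 L1210 cells implanted sc above the right axilla in 18.5-22.5-g C3H/DBA2 F1 hybrid mice. Ip dosing (0.2 mL per dose) ran daily for 5 days from 24 h. Dilution series at 0.18 log intervals, with the median dose set at the earlier ip L1210 optimum. Six mice per dose, one control group per six test groups. Tests were repeated until the highest dose was toxic and the lowest clearly suboptimal.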

L1210 [3] = experiment: Antileukemic activity against sc implanted mouse L1210 cells in C3H/DBA2 F1 hybrid hybrid mouse assessed as increase life span treated ip after 24 hrs after tumor inoculation and continued for 5 days; type: functional
Summary of the method: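 10^5 L1210 cells implanted sc above the right axilla in 18.5-22.5-g C3H/DBA2 F1 hybrid mice. Drug given ip (0.2 mL) from 24 h for 5 days. Dilution series at 0.18 log intervals, centred on the optimum ip L1210 dose. Top dose had to show toxicity and lowest dose had to be suboptimal, otherwise the test was repeated. Read-out is life extension.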

Compound	ILS (L1210 [1])	Rm [2]	Activity (Mus musculus)	ILS (L1210 [3])
O=[N+]([O-])c1ccc2c(Nc3ccc(N4CCNCC4)cc3)c3ccccc3nc2c1	>25%	-0.81	15 mg/kg	–
CNC(=O)Nc1ccc(Nc2c3ccccc3nc3ccccc23)cc1	112%	0.25	60 mg/kg	>25%
COc1cc(NS(C)(=O)=O)ccc1Nc1c2ccccc2nc2c(C(N)=O)cccc12.Cl	140%	-0.27	25 mg/kg	36%
CNC(=O)c1cccc2c(Nc3ccc(NS(C)(=O)=O)cc3OC)c3ccccc3nc12.Cl	166%	0.06	8.3 mg/kg	59%
COc1cc(NS(C)(=O)=O)ccc1Nc1c2ccccc2nc2c(C(=O)N(C)C)cccc12.Cl	84%	0.09	15 mg/kg	61%
COc1cc(NS(C)(=O)=O)ccc1Nc1c2ccccc2nc2c(C(=O)NCC(N)=O)cccc12.Cl	105%	-0.54	62 mg/kg	41%
COc1cc(NS(C)(=O)=O)ccc1Nc1c2ccccc2nc2c(C(=O)NCC(O)CO)cccc12.Cl (configuration not stated)	72%	-0.36	92 mg/kg	–
Br.CS(=O)(=O)N(CC(O)CO)c1ccc(Nc2c3ccccc3nc3ccccc23)cc1 (configuration not stated)	>25%	-0.03	65 mg/kg	–
COc1ccc(Nc2c3ccccc3nc3cc([N+](=O)[O-])ccc23)cc1.Cl	33%	0.49	90 mg/kg	–
COc1ccc(Nc2c3ccccc3nc3cc(N)ccc23)cc1.Cl	66%	0.31	15 mg/kg	–
Br.CN1CCN(c2ccc(Nc3c4ccccc4nc4cc([N+](=O)[O-])ccc34)cc2)CC1	>25%	-0.78	60 mg/kg	–
Br.c1ccc2c(Nc3ccc(N4CCNCC4)cc3)c3ccccc3nc2c1	>25%	-0.8	15 mg/kg	–
Br.CN1CCN(c2ccc(Nc3c4ccccc4nc4ccccc34)cc2)CC1	>25%	-0.68	50 mg/kg	–
CC(=O)N1CCN(c2ccc(Nc3c4ccccc4nc4ccccc34)cc2)CC1.Cl	81%	0.23	75 mg/kg	–
CS(=O)(=O)N1CCN(c2ccc(Nc3c4ccccc4nc4ccccc34)cc2)CC1.Cl	69%	0.21	200 mg/kg	–
Cl.NC(=O)N1CCN(c2ccc(Nc3c4ccccc4nc4ccccc34)cc2)CC1	78%	-0.11	37 mg/kg	–
CCOC(=O)NNc1ccc(Nc2c3ccccc3nc3ccccc23)cc1.Cl	67%	0.41	25 mg/kg	–
CNC(=O)Nc1ccc(Nc2c3ccccc3nc3ccccc23)c(OC)c1.Cl	72%	0.51	50 mg/kg	–
CCOC(=O)N1CCN(C(=O)Nc2ccc(Nc3c4ccccc4nc4ccccc34)cc2)CC1.Cl	29%	0.59	50 mg/kg	–
COC(=O)NNC(=O)Nc1ccc(Nc2c3ccccc3nc3ccccc23)cc1.Cl	67%	-0.04	> 500 mg/kg	–

Compound	ILS (L1210 [1])	Rm [2]	Activity (Mus musculus)	ILS (L1210 [3])
Cl.O=C(Nc1ccc(Nc2c3ccccc3nc3ccccc23)cc1)OCC(O)CO (configuration not stated)	63%	-0.06	25 mg/kg	>25%
CC(=O)NCCS(=O)(=O)Nc1ccc(Nc2c3ccccc3nc3ccccc23)cc1.Cl	94%	-0.06	50 mg/kg	>25%
COC(=O)NCCS(=O)(=O)Nc1ccc(Nc2c3ccccc3nc3ccccc23)cc1.Cl	67%	0.24	> 500 mg/kg	–
CS(=O)(=O)NCCS(=O)(=O)Nc1ccc(Nc2c3ccccc3nc3ccccc23)cc1.Cl	33%	-0.14	110 mg/kg	–
Cl.NC(=O)NCCS(=O)(=O)Nc1ccc(Nc2c3ccccc3nc3ccccc23)cc1	53%	-0.21	200 mg/kg	>25%
Cl.O=C1CNC(=O)N1CCS(=O)(=O)Nc1ccc(Nc2c3ccccc3nc3ccccc23)cc1	51%	-0.19	160 mg/kg	>25%
CC(=O)N(C)CCS(=O)(=O)Nc1ccc(Nc2c3ccccc3nc3ccccc23)cc1.Cl	54%	0.05	200 mg/kg	–
CC(=O)NCCCS(=O)(=O)Nc1ccc(Nc2c3ccccc3nc3ccccc23)cc1.Cl	26%	-0.01	> 500 mg/kg	–
Cl.O=C1CCS(=O)(=O)N1c1ccc(Nc2c3ccccc3nc3ccccc23)cc1	33%	0.13	200 mg/kg	–
Cl.O=C(O)CCS(=O)(=O)Nc1ccc(Nc2c3ccccc3nc3ccccc23)cc1	>25%	0.1	350 mg/kg	–
COC(=O)CCS(=O)(=O)Nc1ccc(Nc2c3ccccc3nc3ccccc23)cc1.Cl	–	0.57	> 500 mg/kg	>25%
Cl.NC(=O)CCS(=O)(=O)Nc1ccc(Nc2c3ccccc3nc3ccccc23)cc1	67%	-0.34	> 500 mg/kg	–
CN(C)C(=O)CCS(=O)(=O)Nc1ccc(Nc2c3ccccc3nc3ccccc23)cc1.Cl	63%	0.17	150 mg/kg	–
CC(CS(=O)(=O)Nc1ccc(Nc2c3ccccc3nc3ccccc23)cc1)C(N)=O.Cl (configuration not stated)	>25%	-0.11	50 mg/kg	–
COCCS(=O)(=O)Nc1ccc(Nc2c3ccccc3nc3ccccc23)cc1.Cl	79%	0.21	280 mg/kg	25%
COc1cc(NS(C)(=O)=O)ccc1Nc1c2ccccc2nc2c(C(=O)N[C@H]3[C@@H](OC)O[C@H](COC(C)=O)[C@@H](OC(C)=O)[C@@H]3OC(C)=O)cccc12.Cl	>25%	0.62	> 400 mg/kg	–
COc1cc(NS(C)(=O)=O)ccc1Nc1c2ccccc2nc2c(C(=O)N[C@H]3[C@@H](OC)O[C@H](CO)[C@@H](O)[C@@H]3O)cccc12.Cl	100%	-0.57	180 mg/kg	49%
Br.COc1cc(NS(C)(=O)=O)ccc1Nc1c2ccccc2nc2cc(CCC(N)=O)ccc12	58%	-0.25	125 mg/kg	–
COc1cc(NS(C)(=O)=O)ccc1Nc1c2ccc(I)cc2nc2c(OCC(O)CO)cccc12.Cl (configuration not stated)	–	0.06	62 mg/kg	>25%
CS(=O)(=O)Nc1ccc(Nc2c3ccccc3nc3ccccc23)cc1	107%	0	45 mg/kg	28%
